Measurements published in ChEMBL document CHEMBL3864175, “Sulfonamides as Selective NaV1.7 Inhibitors: Optimizing Potency and Pharmacokinetics to Enable in Vivo Target Engagement” (ACS Med Chem Lett, 2016).

What was measured:
[1] = target: Sodium channel protein type 8 subunit alpha (Homo sapiens, UniProt Q9UQD0); assay: Inhibition of 20% inactivated human Nav1.6 expressed in HEK293 cells assessed as inhibition of peak inward current by whole cell patch clamp method; assay type: cell-based
[2] = target: Sodium channel protein type 10 subunit alpha (Homo sapiens, UniProt Q9Y5Y9); assay: Inhibition of 20% inactivated human Nav1.8 expressed in CHO cells assessed as inhibition of TTX-resistant current by whole cell patch clamp method; assay type: cell-based
[3] = Total plasma concentration in histamine induced C57BL/6 mouse model of scratching at 5 mg/kg, po pretreated for 120 mins followed by histamine-challenge measured after 30 mins; assay type: ADME, organism-based
Summary of the method: (§1)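 Male C57BL/6 mice dosed orally 120 min before intradermal histamine. Scratching bouts counted over 30 min and compared with vehicle by one-way ANOVA with Dunnett's test. Total and unbound plasma levels taken 30 min after histamine.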

[4] = Cmax in rat at 10 mg/kg, po by LC-MS/MS analysis; assay type: ADME, organism-based; design: dose 10 mg/kg, route oral; details: in vivo
Summary of the method: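 Rats dosed orally at 10 mg/kg as a solution in 30% HPBCD/70% water, brought to pH 10 with KOH.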

[5] = Unbound plasma concentration in histamine induced C57BL/6 mouse model of scratching at 5 mg/kg, po pretreated for 120 mins followed by histamine-challenge measured after 30 mins; assay type: ADME, organism-based; details: in vivo, 0.5 h; summary of the method: as §1
[6] = target: Sodium channel protein type 1 subunit alpha (Homo sapiens, UniProt P35498); assay: Inhibition of 20% inactivated human Nav1.1 expressed in HEK293 cells assessed as inhibition of peak inward current by whole cell patch clamp method; assay type: cell-based
[7] = target: T1, Sodium channel protein type 9 subunit alpha (Homo sapiens, UniProt Q15858); assay: Inhibition of human Nav1.7 expressed in HEK293 cells assessed as inhibition of sodium current at holding potential of -125 mV measured for 3 to 5 mins by whole cell voltage clamp method; assay type: cell-based
[8] = target: Sodium channel protein type 9 subunit alpha (Rattus norvegicus, UniProt O08562); assay: Inhibition of 20% inactivated rat Nav1.7 expressed in HEK293T cells assessed as inhibition of sodium current measured for 3 to 5 mins by whole cell voltage clamp method; assay type: cell-based, HEK-293T
[9] = target: T1, Sodium channel protein type 9 subunit alpha; assay: Inhibition of human Nav1.7 in closed state expressed in HEK293 cells assessed as inhibition of sodium current at holding potential of -140 mV measured for 3 to 5 mins by whole cell voltage clamp method; assay type: cell-based
Summary of the method: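 Closed-state (fully non-inactivated) protocol: inhibition was measured with cells held at −140 mV, for comparison with protocols using inactivating depolarizations.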

[10] = Total plasma concentration in histamine induced C57BL/6 mouse model of scratching at 20 mg/kg, po pretreated for 120 mins followed by histamine-challenge measured after 30 mins; assay type: ADME, organism-based; summary of the method: as §1
[11] = Unbound plasma concentration in histamine induced C57BL/6 mouse model of scratching at 60 mg/kg, po pretreated for 120 mins followed by histamine-challenge measured after 30 mins; assay type: ADME, organism-based; details: in vivo, 0.5 h; summary of the method: as §1
[12] = tested on: Mus musculus; assay: Antipruritic activity in histamine-induced scratching C57BL/6 mouse model assessed as reduction in scratching bouts administered orally 120 mins prior to histamine challenge measured after 30 mins relative to vehicle-treated control; assay type: functional; summary of the method: as §1
[13] = Selectivity index, ratio of IC50 for human Nav1.5 expressed in HEK293 cells to IC50 for human Nav 1.7 expressed in HEK293 cells
[14] = target: Voltage-gated inwardly rectifying potassium channel KCNH2 (Homo sapiens, UniProt Q12809); assay: Displacement of [3H]dofetilide from human ERG expressed in HEK293 cell membranes measured after 90 mins by TopCount scintillation counting method
[15] = target: T1, Sodium channel protein type 9 subunit alpha; assay: Inhibition of human Nav1.7 expressed in HEK293 cells assessed as inhibition of sodium current at holding potential of -60 mV measured for 3 to 5 mins by whole cell voltage clamp method; assay type: cell-based
[16] = Half life in dog at 0.5 mg/kg, iv by LC-MS/MS analysis; assay type: ADME, organism-based, Canis lupus familiaris; details: in vivo
Summary of the method: (§2)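 Dogs dosed intravenously at 0.5 mg/kg in 30% HPBCD/70% water, brought to pH 10 with KOH.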

[17] = Drug uptake in plasma of po dosed histamine induced C57BL/6 mouse model of scratching pretreated for 120 mins followed by histamine-challenge measured after 30 mins; assay type: ADME, organism-based; details: in vivo, 0.5 h; summary of the method: as §1
[18] = Unbound clearance in rat at 0.5 mg/kg, iv by LC-MS/MS analysis; assay type: ADME, organism-based; details: in vivo
Summary of the method: (§3)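 Male rats, n = 2 per group, dosed intravenously at 0.5 mg/kg as a solution in 100% DMSO. Unbound clearance is derived from total clearance.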

[19] = Tmax in dog at 1.7 mg/kg, po by LC-MS/MS analysis; assay type: ADME, organism-based, Canis lupus familiaris; details: in vivo
Summary of the method: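 Dogs given a 1.7 mg/kg oral dose as a solution in 30% HPBCD/70% water/KOH at pH = 10; plasma parameters derived from this oral dosing, with the iv dose at 0.5 mg/kg in the same vehicle.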

[20] = Fraction unbound in dog plasma at 5 uM by LC-MS/MS analysis; assay type: ADME, cell-free, Canis lupus familiaris
[21] = Drug excretion in bile duct cannulated Sprague-Dawley rat urine assessed as parent compound at 1 mg/kg, iv administered through catheter measured up to 24 hrs by LC-MS/MS analysis; assay type: ADME, organism-based; details: read-out: Drug excretion
[22] = Inhibition of 20% inactivated cynomolgus monkey Nav1.7 expressed in HEK293T cells assessed as inhibition of sodium current measured for 3 to 5 mins by whole cell voltage clamp method; assay type: cell-based; details: Macaca fascicularis, HEK-293T
Summary of the method: (§4)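 Electrophysiological block was measured with cells depolarized to a voltage that gave 20% channel inactivation, as opposed to a fully non-inactivated (closed) holding condition.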

[23] = Clearance in rat at 0.5 mg/kg, iv by LC-MS/MS analysis; assay type: ADME, organism-based; details: in vivo; summary of the method: as §3
[24] = target: Sodium channel protein type 3 subunit alpha (Homo sapiens, UniProt Q9NY46); assay: Inhibition of 20% inactivated human Nav1.3 expressed in CHO cells assessed as inhibition of peak inward current by whole cell patch clamp method; assay type: cell-based
[25] = Unbound clearance in dog at 0.5 mg/kg, iv by LC-MS/MS analysis; assay type: ADME, organism-based, Canis lupus familiaris; details: in vivo; summary of the method: as §2
[26] = target: Sodium channel protein type 2 subunit alpha (Homo sapiens, UniProt Q99250); assay: Inhibition of 20% inactivated human Nav1.2 expressed in CHO cells assessed as inhibition of peak inward current by whole cell patch clamp method; assay type: cell-based
[27] = target: T1, Sodium channel protein type 9 subunit alpha; assay: Inhibition of 20% inactivated human Nav1.7 expressed in HEK293 cells assessed as inhibition of peak inward current by whole cell patch clamp method; assay type: cell-based; summary of the method: as §4
[28] = target: Sodium channel protein type 9 subunit alpha (Mus musculus, UniProt Q62205); assay: Inhibition of 20% inactivated mouse Nav1.7 expressed in HEK293 cells assessed as inhibition of sodium current measured for 3 to 5 mins by whole cell voltage clamp method; assay type: cell-based
Summary of the method: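 Mouse NaV1.7 was stably transfected into HEK293 cells. Block was measured with cells depolarized to a voltage that gave 20% channel inactivation.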

[29] = Drug excretion in bile duct cannulated Sprague-Dawley rat bile assessed as parent compound at 1 mg/kg, iv administered through catheter measured up to 24 hrs by LC-MS/MS analysis; assay type: ADME, organism-based; details: read-out: Drug excretion
[30] = Fraction unbound in rat plasma at 5 uM measured after 45 mins by LC-MS/MS analysis; assay type: ADME, cell-free
[31] = Inhibition of 20% inactivated dog Nav1.7 expressed in HEK293T cells assessed as inhibition of sodium current measured for 3 to 5 mins by whole cell voltage clamp method; assay type: cell-based; details: HEK-293T; summary of the method: as §4

T1 sequence (Q15858 whole entry): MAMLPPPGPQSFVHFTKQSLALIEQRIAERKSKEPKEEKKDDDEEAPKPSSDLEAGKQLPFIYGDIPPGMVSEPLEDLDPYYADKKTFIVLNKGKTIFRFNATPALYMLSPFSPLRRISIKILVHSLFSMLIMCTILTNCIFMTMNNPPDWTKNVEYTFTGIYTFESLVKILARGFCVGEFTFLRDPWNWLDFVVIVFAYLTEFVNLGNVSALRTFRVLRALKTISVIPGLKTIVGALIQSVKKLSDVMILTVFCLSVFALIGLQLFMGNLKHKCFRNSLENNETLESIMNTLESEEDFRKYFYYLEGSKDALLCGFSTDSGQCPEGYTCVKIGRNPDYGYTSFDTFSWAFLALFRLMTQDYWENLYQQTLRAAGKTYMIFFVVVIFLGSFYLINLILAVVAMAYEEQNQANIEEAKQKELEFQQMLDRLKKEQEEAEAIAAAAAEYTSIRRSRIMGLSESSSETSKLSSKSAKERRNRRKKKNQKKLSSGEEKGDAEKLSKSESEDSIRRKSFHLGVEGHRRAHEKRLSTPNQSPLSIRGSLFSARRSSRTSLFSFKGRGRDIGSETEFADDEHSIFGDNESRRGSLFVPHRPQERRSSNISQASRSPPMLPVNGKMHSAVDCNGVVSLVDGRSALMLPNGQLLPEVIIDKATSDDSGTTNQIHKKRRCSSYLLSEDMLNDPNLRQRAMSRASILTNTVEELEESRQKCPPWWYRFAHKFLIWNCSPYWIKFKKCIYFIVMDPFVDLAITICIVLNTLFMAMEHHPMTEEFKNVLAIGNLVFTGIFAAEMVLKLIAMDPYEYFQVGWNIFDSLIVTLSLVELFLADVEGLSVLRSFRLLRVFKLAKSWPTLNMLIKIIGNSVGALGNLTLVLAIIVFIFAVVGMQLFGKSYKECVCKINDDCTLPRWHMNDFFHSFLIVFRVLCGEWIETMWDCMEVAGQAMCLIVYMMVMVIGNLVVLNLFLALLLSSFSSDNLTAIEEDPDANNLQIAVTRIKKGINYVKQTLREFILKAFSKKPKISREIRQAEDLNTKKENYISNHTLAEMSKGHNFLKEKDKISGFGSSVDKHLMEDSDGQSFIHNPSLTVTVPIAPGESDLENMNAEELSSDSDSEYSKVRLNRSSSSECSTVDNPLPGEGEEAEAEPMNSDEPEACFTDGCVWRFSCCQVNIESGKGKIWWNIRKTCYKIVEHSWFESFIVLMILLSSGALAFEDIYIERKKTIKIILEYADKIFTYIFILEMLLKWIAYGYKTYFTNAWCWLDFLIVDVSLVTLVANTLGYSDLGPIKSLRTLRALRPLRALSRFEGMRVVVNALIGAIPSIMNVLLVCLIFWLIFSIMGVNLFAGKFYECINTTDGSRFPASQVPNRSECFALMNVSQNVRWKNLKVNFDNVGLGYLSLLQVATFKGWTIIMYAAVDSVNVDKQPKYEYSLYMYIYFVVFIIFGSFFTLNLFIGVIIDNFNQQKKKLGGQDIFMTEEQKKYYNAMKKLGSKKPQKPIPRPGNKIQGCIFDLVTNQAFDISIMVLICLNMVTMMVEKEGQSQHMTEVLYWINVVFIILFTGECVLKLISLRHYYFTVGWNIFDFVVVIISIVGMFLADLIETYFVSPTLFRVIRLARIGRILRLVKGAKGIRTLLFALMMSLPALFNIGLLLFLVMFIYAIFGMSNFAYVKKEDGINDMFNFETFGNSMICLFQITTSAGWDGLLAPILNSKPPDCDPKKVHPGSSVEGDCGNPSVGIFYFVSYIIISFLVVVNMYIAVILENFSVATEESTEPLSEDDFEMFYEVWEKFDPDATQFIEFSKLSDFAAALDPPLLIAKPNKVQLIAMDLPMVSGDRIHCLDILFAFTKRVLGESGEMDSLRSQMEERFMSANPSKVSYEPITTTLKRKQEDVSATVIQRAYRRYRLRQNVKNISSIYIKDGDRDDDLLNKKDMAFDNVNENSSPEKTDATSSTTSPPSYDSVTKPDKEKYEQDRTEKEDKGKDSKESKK
Chain of Sodium channel protein type 10 subunit alpha (Q9Y5Y9 whole entry): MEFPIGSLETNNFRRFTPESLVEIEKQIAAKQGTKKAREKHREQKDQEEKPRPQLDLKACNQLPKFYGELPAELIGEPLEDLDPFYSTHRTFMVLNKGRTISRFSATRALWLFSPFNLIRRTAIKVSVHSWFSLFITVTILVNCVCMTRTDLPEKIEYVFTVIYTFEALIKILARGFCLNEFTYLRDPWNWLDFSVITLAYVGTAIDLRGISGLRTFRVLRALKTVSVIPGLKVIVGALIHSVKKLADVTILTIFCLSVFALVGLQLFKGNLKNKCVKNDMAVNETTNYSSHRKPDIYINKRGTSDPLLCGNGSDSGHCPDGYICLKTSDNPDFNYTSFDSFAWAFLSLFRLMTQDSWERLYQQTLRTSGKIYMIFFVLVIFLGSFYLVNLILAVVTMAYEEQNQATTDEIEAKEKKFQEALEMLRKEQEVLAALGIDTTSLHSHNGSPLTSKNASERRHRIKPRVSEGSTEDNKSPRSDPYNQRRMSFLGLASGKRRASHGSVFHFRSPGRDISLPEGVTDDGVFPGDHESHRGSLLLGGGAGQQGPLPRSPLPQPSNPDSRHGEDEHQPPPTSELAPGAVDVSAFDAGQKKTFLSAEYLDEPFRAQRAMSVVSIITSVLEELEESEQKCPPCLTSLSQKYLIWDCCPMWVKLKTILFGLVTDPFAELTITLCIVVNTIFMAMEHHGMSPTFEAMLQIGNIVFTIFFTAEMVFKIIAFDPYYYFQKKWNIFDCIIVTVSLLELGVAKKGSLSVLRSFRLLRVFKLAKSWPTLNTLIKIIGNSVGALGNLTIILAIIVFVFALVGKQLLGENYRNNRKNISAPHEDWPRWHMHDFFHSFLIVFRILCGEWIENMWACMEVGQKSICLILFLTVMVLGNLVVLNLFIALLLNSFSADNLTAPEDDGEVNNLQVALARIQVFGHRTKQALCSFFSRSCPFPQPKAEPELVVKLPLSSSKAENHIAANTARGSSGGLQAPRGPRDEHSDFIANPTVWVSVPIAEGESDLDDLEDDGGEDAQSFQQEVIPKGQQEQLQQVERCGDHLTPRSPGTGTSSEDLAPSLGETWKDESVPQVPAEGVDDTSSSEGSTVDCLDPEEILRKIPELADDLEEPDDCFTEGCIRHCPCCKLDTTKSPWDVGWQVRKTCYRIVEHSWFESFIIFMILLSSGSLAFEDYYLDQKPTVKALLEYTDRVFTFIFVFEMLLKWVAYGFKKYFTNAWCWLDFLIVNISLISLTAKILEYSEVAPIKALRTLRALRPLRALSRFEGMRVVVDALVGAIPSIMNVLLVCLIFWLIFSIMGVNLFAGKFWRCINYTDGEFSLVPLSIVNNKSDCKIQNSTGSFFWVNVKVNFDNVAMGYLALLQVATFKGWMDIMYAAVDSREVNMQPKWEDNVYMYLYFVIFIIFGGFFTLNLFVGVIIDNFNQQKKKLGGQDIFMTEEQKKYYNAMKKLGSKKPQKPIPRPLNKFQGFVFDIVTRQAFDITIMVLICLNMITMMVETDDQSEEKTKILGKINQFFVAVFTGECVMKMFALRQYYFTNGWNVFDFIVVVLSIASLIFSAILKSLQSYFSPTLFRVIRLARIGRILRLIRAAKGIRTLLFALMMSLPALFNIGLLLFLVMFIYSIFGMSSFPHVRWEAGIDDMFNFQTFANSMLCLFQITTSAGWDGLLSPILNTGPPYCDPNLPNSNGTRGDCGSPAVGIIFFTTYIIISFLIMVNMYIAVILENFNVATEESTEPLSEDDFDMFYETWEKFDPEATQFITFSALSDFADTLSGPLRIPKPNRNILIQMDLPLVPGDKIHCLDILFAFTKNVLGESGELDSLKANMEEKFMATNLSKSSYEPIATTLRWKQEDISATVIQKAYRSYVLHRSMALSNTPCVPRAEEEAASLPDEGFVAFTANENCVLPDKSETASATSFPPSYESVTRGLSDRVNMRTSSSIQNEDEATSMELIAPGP
Chain of Voltage-gated inwardly rectifying potassium channel KCNH2 (Q12809 whole entry): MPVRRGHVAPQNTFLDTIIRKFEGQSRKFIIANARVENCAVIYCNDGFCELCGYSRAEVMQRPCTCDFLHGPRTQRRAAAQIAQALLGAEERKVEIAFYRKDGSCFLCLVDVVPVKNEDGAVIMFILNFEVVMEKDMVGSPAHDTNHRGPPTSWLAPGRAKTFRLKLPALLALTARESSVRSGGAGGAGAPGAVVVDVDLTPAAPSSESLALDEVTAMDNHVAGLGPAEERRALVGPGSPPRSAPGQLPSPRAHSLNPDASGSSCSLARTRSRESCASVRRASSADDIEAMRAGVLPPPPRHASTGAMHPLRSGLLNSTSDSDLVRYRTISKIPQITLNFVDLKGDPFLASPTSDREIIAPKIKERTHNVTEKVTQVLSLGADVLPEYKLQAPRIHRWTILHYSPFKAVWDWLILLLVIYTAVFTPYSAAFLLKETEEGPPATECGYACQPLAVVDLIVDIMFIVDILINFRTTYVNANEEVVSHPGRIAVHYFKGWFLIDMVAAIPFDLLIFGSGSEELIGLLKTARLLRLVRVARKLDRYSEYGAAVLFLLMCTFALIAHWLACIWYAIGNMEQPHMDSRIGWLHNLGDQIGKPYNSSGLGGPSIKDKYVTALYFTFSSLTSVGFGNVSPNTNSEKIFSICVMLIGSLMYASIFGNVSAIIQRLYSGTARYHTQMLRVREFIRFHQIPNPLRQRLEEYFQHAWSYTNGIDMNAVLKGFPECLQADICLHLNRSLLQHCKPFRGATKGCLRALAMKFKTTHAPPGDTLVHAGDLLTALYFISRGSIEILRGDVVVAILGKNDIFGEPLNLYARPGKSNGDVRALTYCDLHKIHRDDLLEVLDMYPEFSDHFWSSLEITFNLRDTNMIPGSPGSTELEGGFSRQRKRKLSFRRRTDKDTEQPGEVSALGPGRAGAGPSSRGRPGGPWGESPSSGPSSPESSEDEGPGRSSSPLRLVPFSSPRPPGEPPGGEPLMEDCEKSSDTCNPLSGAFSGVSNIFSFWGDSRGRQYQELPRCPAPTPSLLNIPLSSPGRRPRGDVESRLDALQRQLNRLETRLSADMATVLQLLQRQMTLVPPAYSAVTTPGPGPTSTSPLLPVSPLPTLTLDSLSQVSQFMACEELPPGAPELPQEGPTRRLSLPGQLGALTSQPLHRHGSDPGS

SMILES: COc1cc(C(F)(F)F)ccc1-c1ncnc2cc(S(=O)(=O)Nc3nccs3)ccc12
- IC50 [1]: 3.7 µM
- IC50 [2]: > 30 µM
- concentration at 0.5 h [3]: 3.1 µM
- Cmax [4]: 3.4 µM
- Cp(f) [5]: 0.11 µM
- IC50 [6]: 7.3 µM
- IC50 [7]: 0.16 µM
- IC50 [8]: 3.5 µM
- IC50 [9]: 7.2 µM
- concentration at 0.5 h [10]: 22 µM
- Cp(f) [11]: 5.1 µM
- Activity [12]: Dose-dependent effect
- Ratio IC50 [13]: >100
- Ki [14]: > 30 µM
- IC50 [15]: 0.009 µM
- half-life [16]: 18 h
- Drug uptake [17]: Dose-dependent effect
- CL free [18]: 567 mL/min/kg
- Tmax [19]: 2.3 h
- fraction unbound at 5 µM [20]: 0.014
- dose excreted at 24 h [21]: 0.02%
- IC50 [22]: 0.16 µM
- clearance [23]: 9 mL/min/kg
- IC50 [24]: 21 µM
- CL free [25]: 17 mL/min/kg
- IC50 [26]: 2.1 µM
- IC50 [27]: 0.14 µM
- IC50 [28]: 0.18 µM
- dose excreted at 24 h [29]: 4.7%
- fraction unbound at 0.75 h, 5 µM [30]: 0.016
- IC50 [31]: 0.18 µM
